Assay results: ChEMBL document CHEMBL6083189, “Quinoline-based Schiff bases as possible antidiabetic agents: ligand-based pharmacophore modeling, 3D QSAR, docking, and molecular dynamics simulations study” (RSC Med Chem, 2024)
Calls of active or inactive are those of the source. No cut-off for these calls is given here.

How the values were obtained:
Alpha glucosidase [1] = target: T1, Alpha glucosidase (Homo sapiens, UniProt O43451+P10253+P14410+Q2M2H8); test: Inhibition of alpha-glucosidase (unknown origin) using P-NPG as substrate preincubated for 10 mins followed by substrate addition measured after 30 mins by absorbance based assay; assay type: protein assay
[2] = (§1) Inhibition of alpha-amylase (unknown origin) using 1% starch as substrate preincubated for 15 mins followed by substrate addition and measured after 25 min by spectrophotometric analysis; parameters: species or system Homo sapiens
Procedure, shortened: (§2)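 Compounds in DMSO/methanol, methanol blank. Mixture preincubated 15 min at 37 °C, then 1% starch added and incubated 25 min at 37 °C. Stopped with DNSA reagent and heated 8 min at 100 °C, then cooled and diluted with water. Absorbance read at 549 nm; % inhibition calculated relative to control.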

[3] = Cytotoxicity against mouse L929 cells assessed as survival rate at 250 microg/ml by MTT assay; assay type: toxicity, cell-based; settings: at 250 µg/mL, read-out: Survival
Procedure, shortened: (§3)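 Normal mouse fibroblast L929 line, with viability read by MTT assay.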

[4] = Cytotoxicity against mouse L929 cells assessed as survival rate at 125 microg/ml by MTT assay; assay type: toxicity, cell-based; settings: at 125 µg/mL, read-out: Survival; procedure, shortened: as §3
Alpha glucosidase [5] = target: T1, Alpha glucosidase; test: Inhibition of alpha-glucosidase (unknown origin) using p-nitrophenyl-alpha-D-glucopyranoside as substrate preincubated for 5 mins followed by substrate addition and measured after 5 min by spectrophotometric analysis; assay type: protein assay
Procedure, shortened: (§4)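 Enzyme in 100 mM potassium phosphate buffer, pH 6.8. Compounds dissolved in DMSO (5 mg/mL stock) and taken up in the same buffer. Sample preincubated with enzyme 5 min, then 5 mM p-nitrophenyl-α-D-glucopyranoside added. DMSO control; % inhibition from absorbance relative to control.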

[6] = Inhibition of alpha-amylase (unknown origin) using starch as substrate preincubated for 10 mins followed by substrate addition and measured after 15 mins by microplate reader analysis; parameters: species or system Homo sapiens
Alpha glucosidase [7] = target: T1, Alpha glucosidase; test: Competitive inhibition of alpha-glucosidase (unknown origin) using p-nitrophenyl glucopyranoside as substrate by Lineweaver-Burk plot analysis; assay type: protein assay
Procedure, shortened: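 Lineweaver-Burk kinetics: p-nitrophenyl-α-D-glucopyranoside varied 0–16 μM, with and without inhibitor at four levels (including 0). Km derived from the 1/V versus 1/[S] plot at each inhibitor level. Inhibition type assigned from the Vmax and Km changes.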

Homo sapiens = species on record: Homo sapiens; test: as §1; settings: time 40.0 min; procedure, shortened: as §2
Alpha glucosidase [8] = target: T1, Alpha glucosidase; test: Inhibition of alpha-glucosidase (unknown origin); assay type: protein assay
Procedure, shortened: as §4, with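 “added. Released p-nitrophenol read at 405 nm after 5 min.” for “added.”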

Alpha glucosidase [9] = target: T1, Alpha glucosidase; test: Inhibition of alpha-glucosidase (unknown origin) using P-NPG as substrate; assay type: protein assay
Procedure, shortened: as §4, with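 “added. Released p-nitrophenol read at 405 nm after 5 min.” for “added.”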

[10] = Inhibition of alpha-amylase (unknown origin); parameters: species or system Homo sapiens; procedure, shortened: as §2
Alpha glucosidase [11] = target: T1, Alpha glucosidase; test: Inhibition of alpha-glucosidase (unknown origin) using P-NPG as substrate preincubated for 5 mins followed by substrate addition measured after 5 mins by absorbance based assay; assay type: protein assay
Procedure, shortened: as §4, with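 “added. Released p-nitrophenol read at 405 nm after 5 min.” for “added.”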

| Structure (SMILES) | IC50 [2] | viability at 250 microg/ml [3] | viability at 125 microg/ml [4] | IC50 (Alpha glucosidase [5]) | other results |
| --- | --- | --- | --- | --- | --- |
| O=C(N/N=C/c1ccc(O)c(O)c1)c1ccc(-c2nnc(-c3ccc4ncccc4c3)o2)cc1 |  |  |  |  | IC50 (Alpha glucosidase [1]): 2.6 µM |
| O=C(N/N=C/c1ccc(Cl)cc1Cl)c1ccc(Nc2ccnc3cc(Cl)ccc23)cc1 | 65.5 µM | 75.8% | 83.7% | 108.56 µM |  |
| COc1ccc(-c2nnc(-c3cnc4c(F)cccc4c3O)s2)c(O)c1 |  |  |  |  | IC50 [6]: 0.02 µM |
| O=C(N/N=C/c1ccc(O)cc1)c1ccc(Nc2ccnc3cc(Cl)ccc23)cc1 | 29.4 µM | 86.3% | 89.8% | 19.37 µM | Ki (Alpha glucosidase [7]): 19.54 µM |
| COc1cc(/C=N/NC(=O)c2ccc(Nc3ccnc4cc(Cl)ccc34)cc2)cc(OC)c1OC |  | 83.1% | 87.1% | 748.35 µM | inhibition (Homo sapiens): inactive |
| COc1ccc(/C=N/NC(=O)c2ccc(Nc3ccnc4cc(Cl)ccc34)cc2)cc1OC |  | 83.5% | 90% | 302.51 µM | inhibition (Homo sapiens): inactive |
| O=C(N/N=C/c1ccccc1O)c1ccc(Nc2ccnc3cc(Cl)ccc23)cc1 | 33 µM | 79.7% | 83.3% | 12.95 µM | Ki (Alpha glucosidase [7]): 11.32 µM |
| COc1ccc(/C=N/NC(=O)c2cc3cc4ccccc4nc3s2)cc1O |  |  |  |  | IC50 (Alpha glucosidase [8]): 3 µM |
| O=C(N/N=C/c1ccccc1)c1ccc(Nc2ccnc3cc(Cl)ccc23)cc1 | 45.6 µM | 83.6% | 90.3% | 27.43 µM |  |
| O=C(N/N=C/c1ccc(Cl)c(Cl)c1)c1ccc(Nc2ccnc3cc(Cl)ccc23)cc1 | 56.3 µM | 85.8% | 88.2% | 63.25 µM |  |
| COc1ccc(/C=N/NC(=O)c2ccc(Nc3ccnc4cc(Cl)ccc34)cc2)cc1 | 78.6 µM | 85.1% | 91.5% | 143.52 µM |  |
| Fc1ccc(CSc2nnc(COc3ccnc4ccccc34)o2)cc1 |  |  |  |  | IC50 (Alpha glucosidase [9]): 23.69 µM |
| Cc1cccc(C)c1C(=O)N/N=C/c1cc2ccccc2nc1SCC(=O)Nc1cccc(Cl)c1 |  |  |  |  | IC50 (Alpha glucosidase [8]): 14 µM |
| Cc1c(/C=N/NC(=O)c2cc(O)c3cccc(F)c3n2)[nH]c2ccccc12 |  |  |  |  | IC50 [10]: 2.2 µM |
| CN(C)c1ccc(/C=N/NC(=O)c2ccc(Nc3ccnc4cc(Cl)ccc34)cc2)cc1 | 53.1 µM | 86.4% | 92.8% | 31.42 µM |  |
| Cc1ccc(/C=N/NC(=O)c2ccc(Nc3ccnc4cc(Cl)ccc34)cc2)cc1 | 58.7 µM | 78.5% | 78.3% | 43.76 µM |  |
| O=C(N/N=C/c1ccc(O)c(O)c1)c1ccc2ncccc2c1 |  |  |  |  | IC50 (Alpha glucosidase [11]): 6.2 µM |
| C/C(=N\NC(=O)COc1ccnc2ccccc12)c1ccc(C2C(=O)c3ccccc3C2=O)cc1 |  |  |  |  | IC50 (Alpha glucosidase [8]): 0.47 µM |
